Active and inactive are the calls of the source. No cut-off for these calls is given here.
Tests used:
Casein kinase II = Casein kinase II (Homo sapiens, UniProt P19784+P67870+P68400); experiment: Inhibition of human recombinant CK2a1/CK2b holoenzyme expressed in Escherichia coli BL21(DE3) pre-incubated for 10 mins before substrate addition by capillary electrophoresis based assay
ABCG2 [1] = target: T1, ABCG2 (Homo sapiens, UniProt Q9UNQ0); experiment: Inhibition of ABCG2 (unknown origin) expressed in HEK293 cells assessed as reduction in mitoxantrone efflux at 10 uM after 30 mins by FACS method; assay type: cell-based; conditions: HEK293 cells expressing ABCG2, probe mitoxantrone
T1 sequence (Q9UNQ0 whole entry): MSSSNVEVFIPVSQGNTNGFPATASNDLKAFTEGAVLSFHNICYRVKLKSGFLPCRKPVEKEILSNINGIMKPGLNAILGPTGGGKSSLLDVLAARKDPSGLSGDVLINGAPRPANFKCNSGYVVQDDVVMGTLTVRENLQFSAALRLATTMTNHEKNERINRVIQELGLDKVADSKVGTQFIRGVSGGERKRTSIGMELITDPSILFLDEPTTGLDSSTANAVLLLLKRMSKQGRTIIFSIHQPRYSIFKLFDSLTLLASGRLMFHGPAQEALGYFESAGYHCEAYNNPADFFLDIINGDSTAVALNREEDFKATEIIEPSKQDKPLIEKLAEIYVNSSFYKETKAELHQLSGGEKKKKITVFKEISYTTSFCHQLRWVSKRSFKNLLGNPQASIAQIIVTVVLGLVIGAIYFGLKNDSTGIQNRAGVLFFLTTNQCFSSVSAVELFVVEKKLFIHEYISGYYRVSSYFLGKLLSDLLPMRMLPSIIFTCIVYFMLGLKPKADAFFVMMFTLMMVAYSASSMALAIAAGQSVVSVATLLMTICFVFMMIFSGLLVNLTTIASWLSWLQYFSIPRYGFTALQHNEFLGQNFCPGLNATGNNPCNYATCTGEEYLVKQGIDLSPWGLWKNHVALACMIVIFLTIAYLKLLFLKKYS
How it was run: (§1)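 HEK293 cells stably transfected with ABCG2 (kept in 0.75 mg/mL G418) were seeded at 1.0 × 10^5/well and grown 72 h. They were then exposed to 5 μM mitoxantrone for 30 min at 37 °C with or without compound, washed and trypsinized. Intracellular fluorescence was read by flow cytometry (FL4, ≥10,000 events).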

[2] = target: T2, Broad substrate specificity ATP-binding cassette transporter ABCG2 (Homo sapiens, UniProt Q9UNQ0); experiment: Inhibition of ABCG2 (unknown origin) expressed in HEK293 cells assessed as reduction in mitoxantrone efflux after 30 mins by FACS method; assay type: cell-based; how it was run: as §1
T2 sequence (Q9UNQ0 whole entry): T1 sequence (Q9UNQ0 whole entry)

HEK293 = experiment: Selectivity index, ratio of IC50 for human recombinant CK2a1/CK2b holoenzyme expressed in Escherichia coli BL21(DE3) to IC50 for ABCG2 (unknown origin) expressed in HEK293 cells
MCF7 [3] = experiment: Inhibition of cell proliferation of human MCF7 cells assessed as DNA synthesis at 20 uM after 24 hrs by EdU-click assay; assay type: functional; parameters: scale not given: the % may be the effect or the level left
How it was run: (§2)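 MCF-7 cells were grown in RPMI 1640 GlutaMax plus 10% FCS, seeded 5.0 × 10^4/well and incubated overnight. They were then exposed to inhibitor at 20 or 100 μM for 24 or 48 h (37 °C, 5% CO2), with 1% DMSO as control. EdU was incorporated and click-coupled to TAMRA azide, with Hoechst counterstain. Microscope counts gave TAMRA-positive nuclei as a percentage of total nuclei. Values are the mean (±SD) of four assays.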

MCF7 [4] = experiment: Inhibition of cell proliferation of human MCF7 cells assessed as DNA synthesis at 20 uM after 48 hrs by EdU-click assay; assay type: functional; parameters: scale not given: the % may be the effect or the level left; how it was run: as §2
MCF7 [5] = experiment: Inhibition of cell proliferation of human MCF7 cells assessed as DNA synthesis at 100 uM after 24 hrs by EdU-click assay; assay type: functional, cell-based; how it was run: as §2
MCF7 [6] = experiment: Induction of cell damage in human MCF7 cells at 20 to 100 uM after 24 hrs by Hoechst 33258 staining based fluorescence assay; assay type: functional
How it was run: (§3)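 MCF-7 cells in RPMI 1640 GlutaMax with 10% FCS, seeded 5.0 × 10^4 per well and left overnight. Medium was replaced with inhibitor at 20 or 100 μM, with 1% DMSO as control, for 24 h at 37 °C, 5% CO2. Nuclei were stained with Hoechst 33258 (3 μg/mL in methanol) for 30 min at room temperature in the dark and examined by fluorescence microscopy (DAPI filter) for nuclear morphology.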

MCF7 [7] = experiment: Induction of cell death in human MCF7 cells assessed as viable cell level at 20 to 100 uM after 24 hrs by Hoechst 33258 staining based fluorescence assay; assay type: functional
How it was run: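 MCF-7 cells grown in RPMI 1640 GlutaMax with 10% fetal calf serum, seeded at 5.0 × 10^4 cells/well and left overnight. Medium then replaced with fresh medium holding inhibitor at 20 or 100 μM, with 1% DMSO as control, for 24 h at 37 °C, 5% CO2. Nuclei stained with Hoechst 33258 (3 μg/mL in methanol, 30 min, room temperature, dark). Total cells counted and nuclear morphology examined by fluorescence microscopy.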

MCF7 [8] = experiment: Induction of apoptosis in human MCF7 cells assessed as reduction in nuclear size at 20 to 100 uM after 24 hrs by Hoechst 33258 staining based fluorescence assay; assay type: functional, cell-based
How it was run: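 MCF-7 cells grown in RPMI 1640 GlutaMax with 10% fetal calf serum, seeded 5.0 × 10^4 cells/well and incubated overnight. Medium then replaced with medium containing compound at 20 or 100 μM; 1% DMSO as control. Incubation 24 h at 37 °C, 5% CO2. Nuclei stained with Hoechst 33258 (3 μg/mL in methanol), 30 min at room temperature in the dark. Nuclear morphology examined by fluorescence microscopy.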

MCF7 [9] = experiment: Induction of apoptosis in human MCF7 cells assessed as chromatin condensation at 20 to 100 uM after 24 hrs by Hoechst 33258 staining based fluorescence assay; assay type: functional, cell-based; conditions: in the assay text read “100 uM” for “20 to 100 uM”; how it was run: as §3
[10] = Intrinsic cytotoxicity against HEK293 cells assessed as reduction in cell viability after 72 hrs by MTT assay; assay type: cell-based; conditions: human, read-out: IG50
How it was run: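 Wild-type HEK293 cells were seeded at 1 × 10^4/well, incubated overnight, then treated with compound (0–250 μM) for 72 h. MTT at 0.5 mg/mL was added for 4 h at 37 °C. Formazan was dissolved in DMSO/ethanol 1:1, and absorbance was read at 570 nm minus 690 nm to give IG50.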

ABCG2 [11] = experiment: Selectivity index, ratio of IC50 for intrinsic cytotoxicity against HEK293 cells to IC50 for ABCG2 (unknown origin) expressed in HEK293 cells; assay type: toxicity, cell-based; conditions: human, HEK293 cells expressing ABCG2, read-out: Selectivity Index

Sequence of Casein kinase II (P67870 whole entry): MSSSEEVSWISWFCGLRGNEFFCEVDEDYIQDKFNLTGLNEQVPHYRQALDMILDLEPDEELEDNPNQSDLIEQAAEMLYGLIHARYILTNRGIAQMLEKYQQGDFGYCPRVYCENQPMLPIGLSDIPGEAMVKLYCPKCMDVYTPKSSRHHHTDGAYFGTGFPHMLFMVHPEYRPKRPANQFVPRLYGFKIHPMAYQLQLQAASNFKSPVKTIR
Sequence of Casein kinase II (P68400 whole entry): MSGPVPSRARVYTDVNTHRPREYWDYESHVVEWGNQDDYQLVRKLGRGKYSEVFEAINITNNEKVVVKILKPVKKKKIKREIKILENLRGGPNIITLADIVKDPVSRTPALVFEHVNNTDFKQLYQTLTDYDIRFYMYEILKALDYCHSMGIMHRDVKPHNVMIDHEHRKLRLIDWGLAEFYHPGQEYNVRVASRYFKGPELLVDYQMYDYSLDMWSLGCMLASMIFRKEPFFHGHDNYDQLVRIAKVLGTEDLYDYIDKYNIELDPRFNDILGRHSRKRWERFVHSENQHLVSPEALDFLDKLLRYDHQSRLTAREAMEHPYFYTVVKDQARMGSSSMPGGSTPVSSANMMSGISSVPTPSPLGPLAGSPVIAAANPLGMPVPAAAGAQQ
Sequence of Casein kinase II (P19784 whole entry): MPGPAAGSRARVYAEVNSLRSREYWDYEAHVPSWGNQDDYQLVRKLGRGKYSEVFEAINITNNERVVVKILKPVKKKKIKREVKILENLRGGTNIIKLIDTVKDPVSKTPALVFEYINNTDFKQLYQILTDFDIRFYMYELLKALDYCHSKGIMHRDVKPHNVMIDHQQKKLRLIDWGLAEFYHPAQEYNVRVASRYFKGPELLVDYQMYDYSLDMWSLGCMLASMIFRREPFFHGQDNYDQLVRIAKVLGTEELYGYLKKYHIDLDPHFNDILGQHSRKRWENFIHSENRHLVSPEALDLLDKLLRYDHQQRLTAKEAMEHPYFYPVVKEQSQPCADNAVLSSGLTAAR

SMILES	IC50 (Casein kinase II)	inhibition at 0.5 h, 10 µM (ABCG2 [1])	IC50 [2]	Ratio IC50 (HEK293)	CC50 at 72 h [10]	selectivity ratio (ABCG2 [11])	other results
O=C1CCCc2c1c1c(n2Cc2ccccc2)-c2ccccc2C1=O	15 µM	18%	30 µM	0.5	–	–	–
CC(C)=CCOc1cccc2c1-c1c(c3c(n1C(C)C)CCCC3=O)C2=O	–	60%	1.6 µM	–	31 µM	–	Activity (MCF7 [3]): 14%; Activity (MCF7 [4]): 1.3%; inhibition (MCF7 [5]): Active; Activity (MCF7 [6]): Active; Activity (MCF7 [7]): 10%; Activity (MCF7 [8]): Active; Activity (MCF7 [9]): Active
COc1ccc2c3c([nH]c2c1)[C@H](CC(C)C)N1C(=O)[C@H](CCC(=O)OC(C)(C)C)NC(=O)[C@@H]1C3	–	–	–	–	32 µM	–	–
CC(C)n1c2c(c3c1-c1ccccc1C3=O)C(=O)C(Cc1ccccc1)(Cc1ccccc1)CC2	11 µM	90%	0.61 µM	18	6 µM	10	–
COc1cccc(CCn2c3c(c4c2-c2ccccc2C4=O)C(=O)CCC3)c1	5.1 µM	78%	0.31 µM	16	12.7 µM	41	–
O=C1CC(c2ccccc2)Cc2c1c1c(n2CCc2ccccc2)-c2ccccc2C1=O (stereo unspecified)	15 µM	83%	0.49 µM	30	20.1 µM	41	–
COc1ccc(CCn2c3c(c4c2-c2ccccc2C4=O)C(=O)CCC3)cc1	–	131%	0.7 µM	6	68.5 µM	–	–
CC(C)n1c2c(c3c1-c1ccccc1C3=O)C(=O)CCC2	–	15%	35 µM	–	–	–	–
O=C1CC(c2ccccc2)Cc2c1c1c(n2Cc2ccccc2)-c2ccccc2C1=O (stereo unspecified)	55 µM	68%	0.96 µM	–	16.9 µM	18	–
CC1CC(=O)c2c3c(n(CCc4ccccc4)c2C1)-c1ccccc1C3=O (stereo unspecified)	–	100%	0.23 µM	11	> 100 µM	–	–
CC1CC(=O)c2c3c(n(C(C)C)c2C1)-c1ccccc1C3=O (stereo unspecified)	–	65%	4.1 µM	–	–	–	–
O=C1CCCc2c1c1c(n2CCCc2ccccc2)-c2ccccc2C1=O	6 µM	83%	0.79 µM	8	> 100 µM	> 127	–
COc1ccc2[nH]cc(CCNC(=O)c3cc(=O)c4c(OCc5ccc(Br)cc5)cccc4o3)c2c1	–	98%	0.13 µM	–	96 µM	–	–
COc1ccccc1CCn1c2c(c3c1-c1ccccc1C3=O)C(=O)CCC2	1.4 µM	106%	0.21 µM	7	27.2 µM	130	–
CC(C)=CCOc1cccc2c1C(=O)c1c3c(n(C(C)C)c1-2)CCCC3=O	–	74%	3 µM	–	–	–	–
CCc1c2c(nc3ccc(O)cc13)-c1cc3c(c(=O)n1C2)COC(=O)[C@]3(O)CC [7-ETHYL-10-HYDROXYCAMPTOTHECIN]	–	–	–	–	0.005 µM	–	–
CC1CC(=O)c2c3c(n(Cc4ccccc4)c2C1)-c1ccccc1C3=O (stereo unspecified)	35 µM	33%	15 µM	2	–	–	–
CC1CCc2c(c3c(n2C(C)C)-c2ccccc2C3=O)C1=O (stereo unspecified)	–	40%	20 µM	–	–	–	–
O=C1c2c(O)ccc(O)c2C(=O)c2c(NCCNCCO)ccc(NCCNCCO)c21 [MITOXANTRONE]	–	–	–	–	0.009 µM	–	–
O=C1CCCc2c1c1c(n2CCc2ccccc2)-c2ccccc2C1=O	7 µM	100%	0.43 µM	16	30.7 µM	71	–

Source: ChEMBL document CHEMBL3352248, “Converting potent indeno[1,2-b]indole inhibitors of protein kinase CK2 into selective inhibitors of the breast cancer resistance protein ABCG2” (J Med Chem, 2015)
